≈ marks a conversion by molar mass, not a printed value.
Key:
Candida albicans = assay: Antifungal activity against Candida albicans; assay type: functional; details: CA-6
Procedure, shortened: (§1)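 Broth microdilution per NCCLS M27-A in RPMI 1640 buffered with 0.165 M MOPS, pH 7. Strains were C. albicans CA-6 (vaginal clinical isolate) and C. krusei ATCC 6258. Inocula came from 24 h cultures on Sabouraud dextrose agar at 28 °C, washed in saline and counted by hemocytometer. Serial dilutions ran 0.9–500 µg/mL. MIC was the lowest concentration giving 80% turbidity reduction versus drug-free control.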

Pichia kudriavzevii = assay: Antifungal activity against Candida krusei; assay type: functional; details: 6258; procedure, shortened: as §1
Mus musculus [1] = assay: Survival of mouse administered at 14 mg/kg/day, ip; assay type: functional, CD1; details: route intraperitoneal
Procedure, shortened: (§2)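 Female CD1 mice (8–10 weeks, 25–30 g), 10 per group, infected iv via lateral tail vein with 1×10^5 C. albicans CA-6 cells (24 h Sabouraud culture at 28 °C, saline-washed). Dosing was ip at 14 mg/kg in DMSO/H2O (1:4), 2 h before infection and then daily for 8 days. Median survival time was compared by Mann–Whitney U test, and dead/total was counted at day 30.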

Mus musculus [2] = assay: Median survival time in mouse at 14 mg/kg/day, ip; assay type: functional, CD1; details: route intraperitoneal; procedure, shortened: as §2

Compound: CN1C(=O)CSc2ccc(C(O)Cn3ccnc3)cc21 (stereo not drawn)
- MIC (Candida albicans): 62.5 µg/mL (≈ 216 µM)
- MIC (Pichia kudriavzevii): 250 µg/mL (≈ 864 µM)

Compound: CN1C(=O)COc2ccc(C(Cn3ccnc3)OCc3ccc(Cl)cc3)cc21 (stereo not drawn)
- MIC (Candida albicans): 7.8 µg/mL (≈ 19.6 µM)
- MIC (Pichia kudriavzevii): 15.6 µg/mL (≈ 39.2 µM)

Compound: CCCCC1Oc2ccc(C(O)Cn3ccnc3)cc2N(C)C1=O (stereo not drawn)
- Survival (Mus musculus [1]): 9 days
- MIC (Candida albicans): 125 µg/mL (≈ 379 µM)
- MIC (Pichia kudriavzevii): 125 µg/mL (≈ 379 µM)
- MST (Mus musculus [2]): 14 days

Compound: CCCCOC1Sc2ccc(C(O)Cn3ccnc3)cc2N(C)C1=O (stereo not drawn)
- Survival (Mus musculus [1]): 9 days
- MIC (Candida albicans): 31.2 µg/mL (≈ 86.3 µM)
- MIC (Pichia kudriavzevii): 125 µg/mL (≈ 346 µM)
- MST (Mus musculus [2]): 14 days

Compound: CCCCC1Sc2ccc(C(O)Cn3ccnc3)cc2N(C)C1=O (stereo not drawn)
- Survival (Mus musculus [1]): 9 days
- MIC (Candida albicans): 31.2 µg/mL (≈ 90.3 µM)
- MIC (Pichia kudriavzevii): 250 µg/mL (≈ 724 µM)
- MST (Mus musculus [2]): 14 days

Compound: CN1C(=O)CSc2ccc(C(Cn3ccnc3)OCc3ccc(Cl)cc3)cc21 (stereo not drawn)
- MIC (Candida albicans): < 1.8 µg/mL
- MIC (Pichia kudriavzevii): 15.6 µg/mL (≈ 37.7 µM)

Compound: CCCCOC1Oc2ccc(C(O)Cn3ccnc3)cc2N(C)C1=O (stereo not drawn)
- Survival (Mus musculus [1]): 4 days
- MIC (Candida albicans): 125 µg/mL (≈ 362 µM)
- MIC (Pichia kudriavzevii): 31.2 µg/mL (≈ 90.3 µM)
- MST (Mus musculus [2]): 12 days

Compound: CN1C(=O)COc2ccc(C(O)Cn3ccnc3)cc21 (stereo not drawn)
- MIC (Candida albicans): 250 µg/mL (≈ 915 µM)
- MIC (Pichia kudriavzevii): 31.2 µg/mL (≈ 114 µM)

Compound: OC(Cn1cncn1)(Cn1cncn1)c1ccc(F)cc1F [FLUCONAZOLE]
- Survival (Mus musculus [1]): 23 days
- MIC (Candida albicans): < 1.8 µg/mL
- MIC (Pichia kudriavzevii): 62.5 µg/mL (≈ 204 µM)
- MST (Mus musculus [2]): >30 days

From ChEMBL document CHEMBL1141215, “Design, synthesis, and microbiological evaluation of new Candida albicans CYP51 inhibitors” (2005)
